Four compounds from publication PMC2924166 (Proteins, 2009) can be followed below.

Common to all, as to format: binding
One test concerns the target WT CaM1–148 (Rattus norvegicus, UniProt P0DP29). Briefly: Fluorescence anisotropy titration of Fl-CaMKIIp with WT CaM1–148.
Test [1] in a line: Equilibrium calcium titration of CaM, sites I and II. To be noted: pH 7.4, 22°C. The method in brief:
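Recombinant CaM constructs (1–148, 1–80) at 2 μM were used alone or with 10 μM CaMKII CaM-binding-domain peptide (residues 290–309, 1:5). CaCl2 was titrated to 1 nM–0.01 M. Phe fluorescence was read at ex 250/em 280 nm. Free Ca2+ came from 0.1 μM Oregon Green, or XRhod5F with peptide. Runs were done ≥3 times, normalized, and fit by nonlinear least squares to ΔG1, ΔG2.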

Test [2] in a line: Equilibrium calcium titration of CaM, sites III and IV. The following applies: pH 7.4, 22°C.
The nature of test [3]: Calcium affinity of fluorescent indicator dyes. To be noted: higher affinity for calcium.
Where [4] appears, read: peptide equivalent 0, 2 μM CaM, 50 mM HEPES, 100 mM KCl, 1 mM MgCl2, 0.05 mM EGTA, 5 mM NTA, Oregon Green, repeated at least three times.

As to `CC[C@H](C)[C@H](NC(=O)[C@H](C)NC(=O)CNC(=O)[C@H](CCCCN)NC(=O)[C@H](CC(C)C)NC(=O)[C@H](CCCCN)NC(=O)[C@H](CCCNC(=N)N)NC(=O)[C@H](CCCNC(=N)N)NC(=O)[C@H](C)NC(=O)[C@H](CC(N)=O)NC(=O)[C@H](Cc1ccccc1)NC(=O)[C@H](CCCCN)NC(=O)[C@H](CCCCN)NC(=O)[C@@H](N)CC(C)C)C(=O)N[C@@H](CC(C)C)C(=O)N[C@H](C(=O)N[C@H](C(=O)N[C@@H](CCSC)C(=O)N[C@@H](CC(C)C)C(=O)N[C@@H](C)C(=O)O)[C@@H](C)O)[C@@H](C)O` [CaMKIIp], the “level of saturation of CaMKIIp by CaM1–148” value is given as “less than 10%” at WT CaM1–148 (10 μM CaM1–148, 23 nM calcium) and “more than 95%” at WT CaM1–148 (10 μM CaM1–148, 311 nM calcium). Further, at WT CaM1–148 (Kd of (Ca^2+)4-CaM1–148 for Fl-CaMKIIp, 10 mM CaCl2, stoichiometric range, upper limit), the Kd was no more than 10 nM. Moreover, the “concentration of apo CaM-CaMKIIp in presence of 5 eq. CaMKIIp” value at WT CaM1–148 (apo, 2 μM CaM, 10 μM CaMKIIp) is reported as no more than 10%.

For “CaM1–80: N-domain fragment of calmodulin, residues 1–80”, the “ΔG1 of calcium binding, sites I and II” value in test [1] (setting [4]) was -5.92 ± 0.38 kcal/mol. For the same compound, the entries for the “ΔGc, sites I and II” value in test [1] (peptide equivalent 0) and in test [1] (peptide equivalent 5 (CaMKIIp)) were -1.73 ± 0.68 kcal/mol and -3.38 ± 1.18 kcal/mol, respectively.

With “CaM76–148: C-domain fragment of calmodulin, residues 76–148”, in test [2] (setting [4]), the “ΔG1 of calcium binding, sites III and IV” value was -5.45 ± 0.51 kcal/mol. Besides, the “ΔGc, sites III and IV” value is -4.57 ± 1.15 kcal/mol in test [2] (peptide equivalent 0) and -2.81 ± 0.47 kcal/mol in test [2] (peptide equivalent 5 (CaMKIIp)).

With XRhod5F, the “lower Kd for calcium versus Oregon Green” value in test [3] is recorded as ~ 20 fold.
